Kir21 block – inhibitors of mouse Kir2.1 inward-rectifier potassium channel; HEK293-Kir2.1, FluxOR thallium flux fluorescence; active compounds read low; 0.85% of 310,000 active; B-score at 10 µM;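 active = fluorescence ratio B-score at or below minus 3 SD of library scores, with starting-brightness B-score within 2 SD, cut at about -4.2 in these data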;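 also: channel flux triggered by added potassium and thallium sulfate stimulus; B-score of peak minus minimum fluorescence over baseline after thallium stimulus; more negative B-score means stronger Kir2.1 block with less thallium influx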
Target sequence (P35561 whole entry, looked up): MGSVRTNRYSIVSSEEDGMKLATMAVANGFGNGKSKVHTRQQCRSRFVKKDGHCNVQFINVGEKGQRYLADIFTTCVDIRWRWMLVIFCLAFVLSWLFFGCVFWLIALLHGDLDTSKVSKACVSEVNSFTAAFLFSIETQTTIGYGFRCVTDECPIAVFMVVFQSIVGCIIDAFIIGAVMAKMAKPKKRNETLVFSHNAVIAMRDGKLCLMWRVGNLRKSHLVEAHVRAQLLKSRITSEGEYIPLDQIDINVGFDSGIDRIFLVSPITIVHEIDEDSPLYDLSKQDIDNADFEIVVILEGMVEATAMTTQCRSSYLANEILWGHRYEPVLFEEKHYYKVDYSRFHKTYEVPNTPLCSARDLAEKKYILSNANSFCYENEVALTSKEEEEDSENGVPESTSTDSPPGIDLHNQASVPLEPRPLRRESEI
DNA FID counter – compounds displacing fluorescent DNA intercalator, primary screen, artefact control for HCV NS3 helicase inhibitor project, biochemical, FID fluorescence; DNA fluorescent intercalator displacement; inhibition, % at 7.9 µM; 0.17% of 290,000 active; AID 1845, 2009; in the data active = inhibition above about 37%;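 also: 0% = vehicle and 100% = reference compound; higher means more ethidium bromide displaced from hairpin DNA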
SR-BI uptake up – activators of SR-BI mediated DiI-HDL uptake, primary screen, ldlA[mSR-BI] CHO cells, DiI fluorescence | 0.096% of 320,000 active | 3 h; 100 = double the neutral-control signal | activation, % at 12.5 µM;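 active = mean replicate activation of at least 60% and every replicate at or above 60%; inconclusive = mean or all-replicate condition met, but not both; inactive = mean below 60% and not all replicates reaching 60%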;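 also: 0% = median plate neutral-control signal and 100% = twice that signal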
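system = CHO ldlA[mSR-BI] cells, LDL receptor-null, SR-BI overexpressing | medium = Ham's F12 with 0.5% BSA, HEPES 25 mM, pH 7.4 | probe or stimulus = DiI-HDL 10 µg/mL | compound dosing = single-point compound dose | incubation = compound exposure 3 h, 37 °C | technique = DiI fluorescence, bottom read | read-out = cell-associated DiI fluorescence as measure of HDL uptake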
ANO1 activ – TMEM16A chloride channel activators or potentiators, primary screen, cell-based, HTS; AID 623877, 2012; HEK293 TMEM16A/YFP-H148Q/I152L, iodide quench fluorescence; active compounds read low; Anoctamin-1 (Mus musculus), Q8BHY3; 0.3% of 340,000 active; B-score at 10 µM;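 active = fluorescence-ratio B-score plate-corrected deviation score at least 3 library SD below zero, with starting fluorescence score within 5 deviations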;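 also: channel opened by trigger with iodide after compound preincubation; score built on the fluorescence ratio of max minus min over baseline; more negative score means more quench and so TMEM16A activation or potentiation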
SR-BI DiI inh – inhibitors of SR-BI mediated HDL lipid uptake, primary screen, ldlA[mSR-BI] cells, fluorescence, single point; Scavenger receptor class B member 1 (Mus musculus), Q61009; ldlA[mSR-BI] CHO cells, DiI-HDL uptake fluorescence, 3 h; inhibition, % at 12.5 µM; 0.96% of 320,000 active;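 active = mean replicate inhibition of at least 70% and a set share of replicates each scoring 70 or more; inconclusive = meets just one of the two criteria; inactive = fails both criteria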;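 also: 0% = median of neutral control wells and 100% = median of positive control wells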
ANO1 block – TMEM16A chloride channel inhibitors, primary screen, cell-based, HTS | HEK293 TMEM16A/YFP iodide influx fluorescence, ionomycin | normalized B-score (activity score, 25-100; higher = stronger inhibition) at 10 µM | 1.2% of 310,000 active | AID 588511, 2011;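 active = ratio plate-corrected score three or more library SD toward inhibition, starting fluorescence score within five deviations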;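 also: score derived from kinetic fluorescence span divided by baseline fluorescence per well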
* hit, by the source's call; i = inactive; ? = inconclusive; nt = no result shown. Compounds with a hit are over-represented: about 3% of the library has one in this group of screens.

SMILES	Kir21 block	DNA FID counter	SR-BI uptake up	ANO1 activ	SR-BI DiI inh	ANO1 block
COc1cccc(N2CCN(CC(=O)Nc3nnc(-c4ccccc4)s3)CC2)c1	2.6	-25	-31	i	31	25*
O=C(COc1ccc(S(=O)(=O)N2CCOCC2)cc1)Nc1cccc([N+](=O)[O-])c1	-0.72	-2	-6	i	6	i
CCn1c(C)nc2cc(C(=O)N/N=C(\C)c3ccc(OC)cc3O)ccc21	-1	-8	-88	i	88*	nt
C[C@@H]1CC[C@]2(C(=O)O[C@@H]3O[C@H](CO)[C@@H](O)[C@H](O)[C@H]3O)CC[C@]3(C)C(=CCC4[C@@]5(C)CC[C@H](O[C@@H]6OC[C@H](O)[C@H](O[C@@H]7O[C@H](CO)[C@@H](O)[C@H](O)[C@H]7O)[C@H]6O)C(C)(C)C5CC[C@]43C)C2[C@]1(C)O (some centres not stated)	nt	nt	20	i	-20	nt
Cc1cc2nc3n(c2cc1C)CC1CC(C(=O)NCc2ccco2)N(C)C31 (configuration not stated)	-0.2	nt	-2	i	2	i
CCn1c(=O)c(C(=O)Nc2nc3ccccc3[nH]2)c(O)c2ccccc21	0.88	0	2	-7.8*	-2	i
CCOC(=O)C[C@H]1c2ccccc2S(=O)(=O)N1Cc1cccc(C(F)(F)F)c1	-4.5*	nt	20	i	-20	i
COc1ccc(-c2cc(-c3ccc(O)cc3)nc(N)c2C#N)cc1	-1.6	-12	-62	i	62	i
COc1cc(CCC(=O)NCc2ccc(Cl)cc2)cc(OC)c1OC	-1.8	-14	16	i	-16	i
O=C(CSc1ccccc1)NCCCN1CCOCC1	1.2	1	7	-11*	-7	i
C/C(=N/Nc1ccc([N+](=O)[O-])cc1)c1ccc(C)cc1C	0	1	-48	i	48	i
Cc1ccc(C)c(SCC(=O)Nc2ccc(C)c(S(=O)(=O)N3CCOCC3)c2)c1	nt	nt	-24	i	24	nt
O=C(NNc1nc2ccc(Cl)cc2s1)c1cc(-c2cccs2)nc2ccccc12	0.17	-9	-89	i	89*	i
O=C(O)CC1(c2ccc(F)cc2)C2CC3CC(C2)CC1C3 (configuration not stated)	1.2	-42	14	i	-14	i
CC(=O)Oc1c(C)cc(Cl)cc1C(=O)Nc1ccc([N+](=O)[O-])cc1Cl	-1.7	10	-24	i	24	100*
O=S(=O)(c1ccccc1)N1CCCC1c1cccs1 (configuration not stated)	-5.4*	-5	0	i	0	i
O=c1cc(CSc2nnc(-c3cccs3)n2Cc2ccccc2)nc2sc3ccccc3n12	1	-34	43	i	-43	100*
CC1(C)CC(NC(=O)c2ccc(Cl)c(S(=O)(=O)N(Cc3ccccc3)c3ccccc3)c2)CC(C)(C)N1	-0.89	nt	97*	i	-97	i
COc1cccc(-c2ccc3nnc(SCC(=O)N4CCOCC4)n3n2)c1	-1.2	nt	15	i	-15	i
COc1ccc(CCNC(=O)c2cccs2)cc1	0.76	0	13	i	-13	i
O=C(N/N=C/c1cn(-c2ccccc2)nc1-c1ccc(F)cc1)c1ccc2c(c1)OCO2	0.87	-3	-74	i	74*	i
COc1ccc(-c2c(C)cc3oc(=O)cc(-c4ccccc4)c3c2C)cc1	nt	nt	-62	i	62	nt
COc1ccc2c(C#CCCO)c(-c3ccc(S(C)(=O)=O)cc3)sc2c1	nt	nt	-83	i	83*	nt
CCOc1ccc(S(=O)(=O)Nc2cc(S(=O)(=O)N3CCOCC3)ccc2OC)cc1	nt	nt	12	i	-12	nt
O=C(c1ccccc1)N1N=C(C(F)(F)F)CC1(O)c1ccccc1 (configuration not stated)	-0.02	-22	4	i	-4	i
Cn1nc(C(=O)Nc2cc(Cl)ccc2N2CCCC2)c2ccccc2c1=O	nt	nt	-93	nt	93*	nt
CC(C)(C)c1cc[n+](C2=C([O-])c3ccccc3C(=O)/C2=N\S(=O)(=O)c2cccs2)cc1	-0.08	4	nt	i	nt	i
